Mdm2-MdmX inh – human Mdm2/MdmX binding inhibition | O15151+Q00987 | SaOS-2 split-luciferase Mdm2/MdmX complementation, luminescence | inhibition, % at 8 µM | hit rate 3% among 330,000 | AID 485346;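 active = inhibition of at least 50% at 8 µM in the primary screen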
Target sequence (O15151 whole entry, looked up): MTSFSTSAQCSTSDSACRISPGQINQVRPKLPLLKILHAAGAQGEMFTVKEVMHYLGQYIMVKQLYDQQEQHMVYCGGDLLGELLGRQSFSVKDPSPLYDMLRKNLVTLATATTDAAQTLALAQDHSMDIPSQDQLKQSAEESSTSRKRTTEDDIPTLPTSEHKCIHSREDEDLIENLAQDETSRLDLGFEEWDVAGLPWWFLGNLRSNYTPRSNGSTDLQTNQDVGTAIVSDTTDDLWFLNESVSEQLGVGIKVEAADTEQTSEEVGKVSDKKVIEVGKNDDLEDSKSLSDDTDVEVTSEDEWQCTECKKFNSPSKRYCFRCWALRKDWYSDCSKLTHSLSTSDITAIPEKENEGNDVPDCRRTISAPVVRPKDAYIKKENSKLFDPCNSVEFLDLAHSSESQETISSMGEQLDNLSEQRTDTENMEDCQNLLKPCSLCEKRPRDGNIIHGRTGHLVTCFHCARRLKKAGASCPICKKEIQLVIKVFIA
Target sequence (Q00987 whole entry, looked up): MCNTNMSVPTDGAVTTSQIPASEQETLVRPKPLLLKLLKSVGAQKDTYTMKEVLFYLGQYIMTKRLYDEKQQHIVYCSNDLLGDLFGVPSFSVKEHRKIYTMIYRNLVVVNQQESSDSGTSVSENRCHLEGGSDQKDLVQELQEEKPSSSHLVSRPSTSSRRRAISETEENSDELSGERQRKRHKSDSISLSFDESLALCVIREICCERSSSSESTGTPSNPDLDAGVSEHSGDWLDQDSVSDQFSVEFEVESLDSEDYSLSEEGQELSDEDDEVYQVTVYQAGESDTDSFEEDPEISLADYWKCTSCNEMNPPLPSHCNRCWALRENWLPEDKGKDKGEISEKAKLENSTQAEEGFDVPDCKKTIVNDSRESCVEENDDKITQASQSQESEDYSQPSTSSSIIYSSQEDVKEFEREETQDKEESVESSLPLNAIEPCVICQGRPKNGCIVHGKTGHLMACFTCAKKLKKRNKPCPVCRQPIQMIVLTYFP
CSC inhib – cancer stem cell inhibition. cancer stem cell-like cells viability, luminescence. inhibition, % at 7.5 µM. hit rate 1.1% among 300,000. AID 2717; in the data active = inhibition above about 75%; tested in HMLE shEcad cells
T cruzi inh – blocks replication of Trypanosoma cruzi; T. cruzi beta-gal in NIH3T3, luminescence, 90 h; inhibition, % (concentration not given with the values); hit rate 1.4% among 300,000; AID 1885;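 active = mean inhibition across valid replicates above about 55%, limit read from the data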;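 also: signal also drops with host cell toxicity which is not excluded here; 0% = plate median of DMSO wells and 100% = zero luminescence signal; higher percent means less beta-gal luminescence so fewer parasites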
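Incubation – ≥90 h infection period, 3 h prior cell attachment · System – NIH/3T3 fibroblasts plus reporter T. cruzi · Doses – compound pinned at 50 nL/well, DMSO · Read-out basis – percent inhibition of parasite-derived β-gal signal · Signal – luminescent β-galactosidase signal after 60 min lysis · Also added – 5000 T. cruzi trypomastigotes/well · Medium – Low-serum DMEM with 2% FBS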
aSyn 5UTR inh – 5' untranslated region of α-synuclein, MLPCN primary screen | alpha-synuclein 5'UTR reporter, inhibitor activity | inhibition, % (tested at 7.5 µM) | hit rate 0.82% among 300,000 | AID 1813; in the data active = inhibition above about 60%;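 also: H4 neuroglioblastoma cells stably carrying SNCA 5'UTR luciferase fusion; 0% = DMSO wells and 100% = positive control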
SKKanGAS inh – SKKanGAS growth inhibition; inhibition, % at 7.5 µM; hit rate 1.3% among 300,000; S. pyogenes SKKanGAS, kanamycin growth, BacTiter-Glo, 6 h; AID 1662;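 active = mean replicate score, as percent of positive control median, at least 50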;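 also: strain carries kanamycin resistance gene driven by streptokinase promoter and grows in 40 µg/ml kanamycin; loss of luminescence reflects streptokinase promoter inhibition or plain growth inhibition; 0% = median of DMSO wells and 100% = positive control at its reference dose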
Mdm2 MdmX conf – human Mdm2/MdmX binding inhibition, confirmed; shares compounds with Mdm2-MdmX inh; luminescent assay; inhibition, % at 8 µM; hit rate 55% among 10,000; AID 489028; in the data active = inhibition above about 40%
FLuc counter – counter-screen for Mdm2/MdmX inhibitors: full-length luciferase | shares compounds with Mdm2-MdmX inh | SaOS-2 full-length luciferase counterscreen, luminescence | inhibition, % at 8 µM | hit rate 77% among 6,200;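 active = mean inhibition at 8 µM reaching about 37%, which flags the compound as non-specific, limit read from the data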;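 also: p53-null SaOS-2 cells with luciferase driven by a doxycycline-inducible promoter; compound on cells about two nights before reading with doxycycline added after day one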
* = called active by the depositor; ? = inconclusive; · = not tested or not shown; + = active, no number. A selection: hits, their analogues and other compounds. The true share with any hit is near 5.4%.

SMILES | Mdm2-MdmX inh | CSC inhib | T cruzi inh | aSyn 5UTR inh | SKKanGAS inh | Mdm2 MdmX conf | FLuc counter
C/C(CCc1ccc2c(c1)OCO2)=N\N=C(/N)SC1CC(=O)N(c2ccccc2F)C1=O (stereo not given) | 21 | -7 | -36 | 19 | -12 | · | ·
COc1cccc(CC(=O)NNC(=O)c2c(-c3ccccc3)noc2C)c1 | 1 | 2 | -7 | 4 | -3 | · | ·
Cc1ccc(C)c(OCc2nnc(NC(=O)c3ccc4c(c3)OCO4)s2)c1 | 69* | -5 | -7 | 7 | 7 | 28 | ·
COc1cc(OC)cc(-c2sc3ccc(OC)cc3c2C#CC2(N)CCCCC2)c1 | 96* | 104* | · | · | · | 25 | ·
COc1ccccc1Nc1nnc(SCC(=O)NC(=O)Nc2ccc3c(c2)OCCO3)s1 | 68* | -8 | -16 | 1 | 6 | 57* | 44*
O=C(Nc1nnc(-c2ccccc2Cl)s1)c1ccccc1F | 86* | 0 | -14 | -173 | -5 | -8 | ·
O=C(CCl)N(c1ccc(Cl)cc1)c1c[nH]c2ccccc12 | 69* | 88* | 58* | 48 | 17 | 100* | 52*
Cc1nn(Cc2c(Cl)cccc2Cl)c(C)c1NC(=O)c1cn(-c2ccccc2)nc1-c1ccccc1 | 98* | 165* | 42 | 122* | 63* | 99* | 37*
CNC(=O)c1nc(C)c(C2(C)CC(c3cccc([N+](=O)[O-])c3)=NO2)s1 (stereo not given) | 53* | 6 | 5 | 9 | -3 | 43* | 57*
Cn1c(-c2ccccc2)cc2ccccc21 | 6 | 4 | -12 | -20 | 8 | · | ·
CCC(=O)Nc1cccc2cccnc12 | 13 | 2 | -20 | -5 | 0 | · | ·
COc1cc(C(=O)Nc2ccc(Cl)c([N+](=O)[O-])c2)cc(OC)c1OC | 57* | -7 | 7 | -2 | 3 | 5 | ·
Cc1cccc(OCc2n(CC(=O)OC3CC(C)CCC3C(C)C)c3ccccc3[n+]2C)c1 (stereo not given) | 94* | 103* | 65* | ? | 20 | 96* | 56*
N=c1ccn2c(n1)OC1C(O)C(CO)OC12 (stereo not given) | 69* | 10 | -63 | 112* | 0 | 72* | 46*
COC(=O)N1C(=O)[C@@](c2ccccc2)(C2CCCCC2)N1C(=O)OC | 66* | 32 | -12 | -23 | -2 | 45* | 49*
CCOC(=O)[C@H]1[C@H]2COc3cc(OC)ccc3[C@@H]2N2C(=O)CN(C)C(=O)[C@@]12C | 0 | -16 | · | · | · | · | ·
COc1ccc(-c2cc(=Nc3c(C)n(C)n(-c4ccccc4)c3=O)c3ccccc3o2)cc1 | -54 | -2 | -5 | -270 | -3 | · | ·
CCN(CC)c1nc(C#N)nc(N(CC)CC)n1 | 8 | · | 7 | 14 | 8 | · | ·
CC1CCCCC1N1CN=C(Nc2nc3ccccc3s2)NC1 (stereo not given) | 4 | 5 | 30 | -10 | 4 | · | ·
COc1ccc(C(=O)N2CCCC(O)C2)cc1OC1CCN(C(C)C)CC1 (stereo not given) | -10 | -13 | -5 | -10 | 7 | · | ·
CC1CCCCN1C(=O)c1cc2ccccc2cc1O (stereo not given) | 24 | -7 | 3 | 7 | 3 | · | ·
COc1ccccc1N=c1oc2cc(O)ccc2cc1C(=O)NCC1CCCO1 (stereo not given) | 25 | 7 | 1 | 15 | 4 | · | ·
CCOC(=O)c1c(C)oc2c(F)c(F)c(F)c(F)c2c1=O | 101* | 90* | -17 | -85 | 4 | 36 | ·
CCCC1=Nc2cc(C(=O)NCCCOCC)ccc2Sc2ccccc21 | 60* | 53 | 33 | 67* | -6 | 72* | 124*
CCCN(CCC)CCCOC(=O)c1ccc(Cl)cc1Cl | -8 | -6 | -15 | 7 | 5 | · | ·
SMILES | Mdm2-MdmX inh | CSC inhib | T cruzi inh | aSyn 5UTR inh | SKKanGAS inh | Mdm2 MdmX conf | FLuc counter
O=C(COc1ccccc1C(=O)NCc1ccccc1)Nc1ccccc1 | 14 | 2 | · | · | · | · | ·
C=CCN1C(=O)C(CC(=O)Nc2ccc(OCCC)cc2)N(CCCN2CCN(Cc3ccccc3)CC2)C1=S (stereo not given) | 80* | 25 | 67* | 7 | 7 | 38 | 75*
CN(CC(=O)Nc1ccc(F)c(Cl)c1)S(=O)(=O)c1ccc2c(c1)n(C)c(=O)c(=O)n2C | -6 | -9 | -19 | -7 | -1 | · | ·
CC(=O)Nc1ccc(NC(=O)C(OC(=O)c2ccccc2)C(OC(=O)c2ccccc2)C(=O)O)cc1 (stereo not given) | -11 | -19 | -3 | 9 | -2 | · | ·
CSc1cccc(NC(=S)N(CCCN2CCCC2)Cc2cccs2)c1 | 31 | -8 | -2 | -23 | -2 | · | ·
O=C(Nc1ccccc1C(=O)NCc1cccnc1)c1ccccc1F | -12 | -3 | 0 | 6 | -8 | · | ·
C/C(N=Nc1nc2ccccc2s1)=N\Nc1ccccc1O | 56* | 85* | 1 | -1 | 27 | 58* | 26
O=C(CSc1ncnc2c1nnn2Cc1ccccc1)NC1CCCCC1 | 6 | 9 | -1 | 21 | -5 | · | ·
Cc1ccc(CNS(=O)(=O)c2ccc(-c3cnc(C4CC4)o3)cc2)cc1 | 13 | 16 | -15 | -15 | -16 | · | ·
O=C(NCCc1ccccc1)C1CCC(Cn2c(=O)c3ccccc3n(Cc3cccc(Cl)c3)c2=O)CC1 (stereo not given) | 54* | 0 | -6 | 3 | · | 0 | ·
CCC[C@@H](CN1CCC[C@H]1CN1C(N)=NC[C@H]1C(C)C)N1C[C@@H](Cc2ccccc2)N(CCCC2CCCC2)C1=N | -9 | -16 | · | · | · | · | ·
Cc1ccc2cc(CN(CC3CCCO3)S(=O)(=O)c3c(C)ccc4nsnc34)c(=O)[nH]c2c1 (stereo not given) | 19 | 2 | 8 | -10 | -4 | · | ·
CCS(=O)(=O)C(=C(Nc1ccc(OC)cc1)Nc1ccc(OC)cc1)S(=O)(=O)CC | 7 | 0 | 5 | -9 | 0 | · | ·
Cc1cccc(Nc2nc(-c3cccs3)cs2)n1 | -231 | 14 | 19 | -91 | 7 | · | ·
O=C1/C(=C/c2ccccc2)NC(=S)N1C(c1ccccc1)c1ccccc1 | 51* | 65 | 10 | -3 | 1 | 59* | 61*
COc1ccc(C(CCN2CCCCC2)c2c(OC)cc(OC)c3c(-c4ccccc4)cc(=O)oc23)cc1 (stereo not given) | 94* | -8 | 43 | 13 | 6 | 40 | ·
COc1ccc(OC)c(NC(=O)CSc2nnc(Cn3c(=O)sc4ccccc43)n2C)c1 | 9 | -28 | · | · | · | · | ·
O=C(/C(=C/O)N=Nc1cccc(C(F)(F)F)c1)c1ccccc1 | -2 | -4 | -26 | 8 | -3 | · | ·
Cn1cccc1C(=O)NC(=O)COC(=O)c1ccc(S(C)(=O)=O)cc1 | 25 | -26 | · | · | · | · | ·
COc1ccc2c(c1)OC[C@H]1[C@H]2N2C(=O)c3ccccc3NC(=O)[C@@]2(C)[C@H]1c1ccccc1 | 50* | · | · | · | · | 36 | 54*
CCCn1nc([N+](=O)[O-])c(C(C#N)c2nc3ccccc3s2)c(Cl)c1=O (stereo not given) | 80* | 98* | 1 | -53 | 4 | 74* | 57*
COc1ccc(/C=N/NC(=O)c2ccc3ccccc3c2)cc1OS(=O)(=O)c1ccc(NC(C)=O)cc1 | 68* | · | 8 | -22 | 30 | 55* | 58*
O=C(Nc1ccc(-c2nnc3n2CCCCC3)cc1)c1ccco1 | 0 | -3 | -9 | -6 | 4 | · | ·
Oc1ccc(COCc2ccccc2)c2cccnc12 | 80* | 73 | 47 | ? | ? | 54* | 29
CCOC(=O)c1nc(NNC(=O)c2ccc([N+](=O)[O-])cc2)sc1C | 58* | 65 | 41 | 62* | 15 | 46* | 27

Compound activity deposited in PubChem BioAssay by several laboratories.
